# Measurements reported in the M2OR odorant receptor database.
# Where a chain is given by its changes, count along the chain named.
# Assays:
# Settings in all cases: stereoisomer not certain
# OR9A4 (Homo sapiens) = target: T1, OR9A4 (Homo sapiens) (UniProt Q8NGU2)
# T1 sequence (whole entry): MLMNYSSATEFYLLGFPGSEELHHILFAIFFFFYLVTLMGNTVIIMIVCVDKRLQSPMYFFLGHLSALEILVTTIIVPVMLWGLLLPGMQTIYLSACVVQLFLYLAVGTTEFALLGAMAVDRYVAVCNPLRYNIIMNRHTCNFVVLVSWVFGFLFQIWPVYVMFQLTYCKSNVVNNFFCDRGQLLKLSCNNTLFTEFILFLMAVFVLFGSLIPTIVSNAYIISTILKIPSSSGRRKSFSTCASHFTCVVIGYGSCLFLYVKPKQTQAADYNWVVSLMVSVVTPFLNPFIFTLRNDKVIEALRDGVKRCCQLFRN
# Procedure, shortened: (§1)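 Each receptor–molecule pair is labelled responsive or non-responsive (inactive) according to whether the original authors judged the measured signal statistically different from baseline. The data were taken from the main text and supplementary material of published papers and checked for typos and inconsistencies. Assay methods differed by source, with transient luciferase assays in mammalian cell lines being common.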
# OR9G1 (Homo sapiens) = target: T2, OR9G1 (Homo sapiens) (UniProt Q8NH87)
# T2 sequence (whole entry): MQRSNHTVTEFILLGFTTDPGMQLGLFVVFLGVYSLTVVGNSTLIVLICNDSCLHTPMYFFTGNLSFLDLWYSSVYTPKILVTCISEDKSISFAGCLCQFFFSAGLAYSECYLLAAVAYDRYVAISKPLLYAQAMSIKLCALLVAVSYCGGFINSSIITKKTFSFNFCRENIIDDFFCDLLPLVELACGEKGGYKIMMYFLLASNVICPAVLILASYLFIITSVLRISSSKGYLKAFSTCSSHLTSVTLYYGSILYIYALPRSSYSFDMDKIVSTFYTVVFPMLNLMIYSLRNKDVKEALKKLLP
# Procedure, shortened: as §1
# OR9G4 (Homo sapiens) = target: T3, OR9G4 (Homo sapiens) (UniProt Q8NGQ1)
# T3 sequence (whole entry): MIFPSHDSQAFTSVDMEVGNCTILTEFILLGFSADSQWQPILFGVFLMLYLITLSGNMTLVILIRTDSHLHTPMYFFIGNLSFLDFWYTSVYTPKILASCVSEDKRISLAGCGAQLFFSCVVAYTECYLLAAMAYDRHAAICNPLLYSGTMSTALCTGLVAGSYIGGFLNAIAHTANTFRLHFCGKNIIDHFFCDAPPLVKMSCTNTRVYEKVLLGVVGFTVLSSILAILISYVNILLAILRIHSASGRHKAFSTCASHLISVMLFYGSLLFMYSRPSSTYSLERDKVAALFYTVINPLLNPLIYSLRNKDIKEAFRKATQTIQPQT
# Procedure, shortened: as §1
# OR9G9 (Homo sapiens) = target: T4, OR9G9 (Homo sapiens) (UniProt P0C7N8)
# T4 sequence (whole entry): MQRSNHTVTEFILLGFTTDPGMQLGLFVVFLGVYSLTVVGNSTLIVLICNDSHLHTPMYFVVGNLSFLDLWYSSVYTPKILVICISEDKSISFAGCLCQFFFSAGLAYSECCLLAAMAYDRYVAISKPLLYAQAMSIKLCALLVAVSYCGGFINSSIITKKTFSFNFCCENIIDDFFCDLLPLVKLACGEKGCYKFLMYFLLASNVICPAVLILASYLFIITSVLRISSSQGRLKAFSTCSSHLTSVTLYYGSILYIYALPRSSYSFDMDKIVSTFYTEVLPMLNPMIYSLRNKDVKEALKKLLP
# Procedure, shortened: as §1
# OR9I1 (Homo sapiens) = target: T5, OR9I1 (Homo sapiens) (UniProt Q8NGQ6)
# T5 sequence (whole entry): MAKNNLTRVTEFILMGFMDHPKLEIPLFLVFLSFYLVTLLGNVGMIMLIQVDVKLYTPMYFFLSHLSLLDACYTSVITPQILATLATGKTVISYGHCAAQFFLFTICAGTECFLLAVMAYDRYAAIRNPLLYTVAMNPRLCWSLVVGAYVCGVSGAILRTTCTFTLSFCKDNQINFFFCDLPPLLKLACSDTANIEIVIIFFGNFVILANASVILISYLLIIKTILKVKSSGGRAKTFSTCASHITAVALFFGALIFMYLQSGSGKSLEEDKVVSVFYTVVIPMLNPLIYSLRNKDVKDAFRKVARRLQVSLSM
# Procedure, shortened: as §1
# OR9K2 (Homo sapiens) = target: T6, OR9K2 (Homo sapiens) (UniProt Q8NGE7)
# T6 sequence (whole entry): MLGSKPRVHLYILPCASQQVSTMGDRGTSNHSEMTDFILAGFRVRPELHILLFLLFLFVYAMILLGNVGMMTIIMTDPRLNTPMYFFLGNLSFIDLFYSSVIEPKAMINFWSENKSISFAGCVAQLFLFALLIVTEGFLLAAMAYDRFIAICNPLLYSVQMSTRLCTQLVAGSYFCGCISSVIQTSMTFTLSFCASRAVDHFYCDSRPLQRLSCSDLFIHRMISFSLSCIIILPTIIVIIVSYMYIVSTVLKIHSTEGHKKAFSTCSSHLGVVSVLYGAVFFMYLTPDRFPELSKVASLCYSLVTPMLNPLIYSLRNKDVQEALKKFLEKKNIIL
# Procedure, shortened: as §1
# OR9Q1 (Homo sapiens) = target: T7, OR9Q1 (Homo sapiens) (UniProt Q8NGQ5)
# T7 sequence (whole entry): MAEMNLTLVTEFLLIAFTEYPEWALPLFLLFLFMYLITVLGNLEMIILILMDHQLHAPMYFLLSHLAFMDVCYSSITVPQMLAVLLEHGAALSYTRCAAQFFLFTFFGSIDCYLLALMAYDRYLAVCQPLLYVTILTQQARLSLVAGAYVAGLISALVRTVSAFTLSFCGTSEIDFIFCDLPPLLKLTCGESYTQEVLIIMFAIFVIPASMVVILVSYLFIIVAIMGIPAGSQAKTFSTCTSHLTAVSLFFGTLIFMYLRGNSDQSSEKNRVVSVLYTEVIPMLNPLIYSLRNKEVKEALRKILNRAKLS
# Procedure, shortened: as §1
# OR9Q2 (Homo sapiens) = target: T8, OR9Q2 (Homo sapiens) (UniProt Q8NGE9)
# T8 sequence (whole entry): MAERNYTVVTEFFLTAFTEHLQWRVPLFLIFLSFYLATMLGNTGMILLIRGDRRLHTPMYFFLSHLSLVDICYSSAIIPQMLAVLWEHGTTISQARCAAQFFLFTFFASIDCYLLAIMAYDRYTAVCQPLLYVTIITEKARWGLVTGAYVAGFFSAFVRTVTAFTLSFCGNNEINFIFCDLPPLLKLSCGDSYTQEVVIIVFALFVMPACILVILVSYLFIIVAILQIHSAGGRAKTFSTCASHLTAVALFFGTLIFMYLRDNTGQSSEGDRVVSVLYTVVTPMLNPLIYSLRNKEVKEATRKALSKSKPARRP
# Procedure, shortened: as §1
# Or10j5 (Mus musculus) = target: T9, Or10j5 (Mus musculus) (UniProt Q62007)
# T9 sequence (whole entry): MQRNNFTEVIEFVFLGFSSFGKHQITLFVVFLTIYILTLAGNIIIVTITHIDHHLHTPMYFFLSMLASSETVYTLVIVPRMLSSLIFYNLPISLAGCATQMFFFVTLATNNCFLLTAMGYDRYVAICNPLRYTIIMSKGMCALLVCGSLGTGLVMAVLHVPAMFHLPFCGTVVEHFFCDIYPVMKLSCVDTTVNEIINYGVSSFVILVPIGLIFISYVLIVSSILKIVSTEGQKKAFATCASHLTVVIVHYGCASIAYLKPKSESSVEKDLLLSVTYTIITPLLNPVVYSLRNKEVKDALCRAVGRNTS
# Procedure, shortened: as §1
# OR9G4 H6Y N206D V222A = tested on: T10, OR9G4 H6Y N206D V222A
# T10 sequence (whole entry): T3 sequence (whole entry) with H6Y, N206D, V222A
# Procedure, shortened: as §1
# OR9G4 N206D V222A = tested on: T11, OR9G4 N206D V222A
# T11 sequence (whole entry): T3 sequence (whole entry) with N206D, V222A
# Procedure, shortened: as §1
# OR9K2 R207H = tested on: T12, OR9K2 R207H
# T12 sequence (whole entry): T6 sequence (whole entry) with R207H
# Procedure, shortened: as §1
# OR9Q1 A83T = tested on: T13, OR9Q1 A83T
# T13 sequence (whole entry): T7 sequence (whole entry) with A83T
# Procedure, shortened: as §1
# OR9Q2 C179R = tested on: T14, OR9Q2 C179R
# T14 sequence (whole entry): T8 sequence (whole entry) with C179R
# Procedure, shortened: as §1
# Or1m1 (Mus musculus) = target: T15, Or1m1 (Mus musculus) (UniProt Q8VFM9)
# T15 sequence (whole entry): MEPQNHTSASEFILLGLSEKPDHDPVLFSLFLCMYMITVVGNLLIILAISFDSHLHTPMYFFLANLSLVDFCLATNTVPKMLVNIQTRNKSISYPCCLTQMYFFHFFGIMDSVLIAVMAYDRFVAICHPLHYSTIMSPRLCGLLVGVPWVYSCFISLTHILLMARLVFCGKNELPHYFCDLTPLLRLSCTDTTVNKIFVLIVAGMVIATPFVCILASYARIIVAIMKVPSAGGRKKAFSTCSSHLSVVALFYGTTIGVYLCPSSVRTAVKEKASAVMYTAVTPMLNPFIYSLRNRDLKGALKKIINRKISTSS
# Procedure, shortened: as §1
# Or2c1 (Mus musculus) = target: T16, Or2c1 (Mus musculus) (UniProt P23275)
# T16 sequence (whole entry): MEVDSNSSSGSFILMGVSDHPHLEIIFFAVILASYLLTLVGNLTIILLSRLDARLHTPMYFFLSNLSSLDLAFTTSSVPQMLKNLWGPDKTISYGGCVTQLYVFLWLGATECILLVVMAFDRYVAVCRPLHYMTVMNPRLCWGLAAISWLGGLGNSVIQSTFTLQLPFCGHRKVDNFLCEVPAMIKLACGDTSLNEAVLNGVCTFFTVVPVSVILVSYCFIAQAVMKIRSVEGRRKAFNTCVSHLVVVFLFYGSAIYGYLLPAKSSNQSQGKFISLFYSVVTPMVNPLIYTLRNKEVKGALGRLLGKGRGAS
# Procedure, shortened: as §1
# Or5ar1 (Mus musculus) = target: T17, Or5ar1 (Mus musculus) (UniProt Q8VGS3)
# T17 sequence (whole entry): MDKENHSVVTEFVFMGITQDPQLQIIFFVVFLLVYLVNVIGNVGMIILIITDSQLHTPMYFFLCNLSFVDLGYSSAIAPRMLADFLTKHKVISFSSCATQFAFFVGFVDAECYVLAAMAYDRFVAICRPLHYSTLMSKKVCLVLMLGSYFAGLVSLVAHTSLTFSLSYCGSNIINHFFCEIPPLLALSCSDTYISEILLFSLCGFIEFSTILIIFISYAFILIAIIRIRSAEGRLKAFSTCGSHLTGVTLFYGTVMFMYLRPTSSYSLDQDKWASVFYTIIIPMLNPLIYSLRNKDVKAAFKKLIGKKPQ
# Procedure, shortened: as §1
# 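Further: active if original authors judged signal statistically different from baseline.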
compound,measurement,setting,value
CCCCCC(=O)C(C)C(C)=O (centres undefined),odorant receptor agonist call,OR9A4 (Homo sapiens),inactive
same,odorant receptor agonist call,OR9G1 (Homo sapiens),inactive
same,odorant receptor agonist call,OR9G4 (Homo sapiens),inactive
same,odorant receptor agonist call,OR9G9 (Homo sapiens),inactive
same,odorant receptor agonist call,OR9I1 (Homo sapiens),inactive
same,odorant receptor agonist call,OR9K2 (Homo sapiens),inactive
same,odorant receptor agonist call,OR9Q1 (Homo sapiens),inactive
same,odorant receptor agonist call,OR9Q2 (Homo sapiens),inactive
O=C(O)CCCCCCCCCCBr,odorant receptor agonist call,Or10j5 (Mus musculus),inactive
CC(CO)CS (centres undefined),odorant receptor agonist call,OR9A4 (Homo sapiens),inactive
same,odorant receptor agonist call,OR9G1 (Homo sapiens),inactive
same,odorant receptor agonist call,OR9G4 (Homo sapiens),inactive
same,odorant receptor agonist call,OR9G9 (Homo sapiens),inactive
same,odorant receptor agonist call,OR9I1 (Homo sapiens),inactive
same,odorant receptor agonist call,OR9K2 (Homo sapiens),inactive
same,odorant receptor agonist call,OR9Q1 (Homo sapiens),inactive
same,odorant receptor agonist call,OR9Q2 (Homo sapiens),inactive
CCCCOC(=O)CCC,odorant receptor agonist call,Or10j5 (Mus musculus),inactive
O=C(O)CCCBr,odorant receptor agonist call,Or10j5 (Mus musculus),inactive
CCCCCCCCCCC(=O)O,odorant receptor agonist call,Or10j5 (Mus musculus),inactive
CCCCCCC=CCCC=O,odorant receptor agonist call,OR9A4 (Homo sapiens),inactive
same,odorant receptor agonist call,OR9G1 (Homo sapiens),inactive
same,odorant receptor agonist call,OR9G4 (Homo sapiens),inactive
same,odorant receptor agonist call,OR9G4 H6Y N206D V222A,inactive
same,odorant receptor agonist call,OR9G4 N206D V222A,inactive
same,odorant receptor agonist call,OR9G9 (Homo sapiens),inactive
same,odorant receptor agonist call,OR9I1 (Homo sapiens),inactive
same,odorant receptor agonist call,OR9K2 R207H,inactive
same,odorant receptor agonist call,OR9Q1 (Homo sapiens),inactive
same,odorant receptor agonist call,OR9Q1 A83T,inactive
same,odorant receptor agonist call,OR9Q2 (Homo sapiens),inactive
same,odorant receptor agonist call,OR9Q2 C179R,inactive
CCCCCCCCCC(=O)[O-].[H+],odorant receptor agonist call,Or10j5 (Mus musculus),inactive
same,odorant receptor agonist call,Or1m1 (Mus musculus),inactive
same,odorant receptor agonist call,Or2c1 (Mus musculus),active
same,odorant receptor agonist call,Or5ar1 (Mus musculus),inactive
CCCCCCCCCCCC(=O)O,odorant receptor agonist call,Or10j5 (Mus musculus),inactive
CCCCCC(S)C(C)CO (centres undefined),odorant receptor agonist call,OR9A4 (Homo sapiens),inactive
same,odorant receptor agonist call,OR9G1 (Homo sapiens),inactive
same,odorant receptor agonist call,OR9G4 (Homo sapiens),inactive
same,odorant receptor agonist call,OR9G9 (Homo sapiens),inactive
same,odorant receptor agonist call,OR9I1 (Homo sapiens),inactive
same,odorant receptor agonist call,OR9K2 (Homo sapiens),inactive
same,odorant receptor agonist call,OR9Q1 (Homo sapiens),inactive
same,odorant receptor agonist call,OR9Q2 (Homo sapiens),inactive
O=C(O)CCCCCCCCCCCBr,odorant receptor agonist call,Or10j5 (Mus musculus),inactive
CCCCC(S)C(C)CO (centres undefined),odorant receptor agonist call,OR9A4 (Homo sapiens),inactive
same,odorant receptor agonist call,OR9G1 (Homo sapiens),inactive
same,odorant receptor agonist call,OR9G4 (Homo sapiens),inactive
same,odorant receptor agonist call,OR9G9 (Homo sapiens),inactive
same,odorant receptor agonist call,OR9I1 (Homo sapiens),inactive
same,odorant receptor agonist call,OR9K2 (Homo sapiens),inactive
same,odorant receptor agonist call,OR9Q1 (Homo sapiens),inactive
same,odorant receptor agonist call,OR9Q2 (Homo sapiens),inactive
